From ChEMBL document CHEMBL1122375, “Synthesis and biological evaluation of 2-fluoro-8-azaadenosine and related compounds” (J Med Chem, 1983)

Columns and labels:
Bos taurus = species: Bos taurus; assay: Kinetic parameter in calf intestine adenosine deaminase.; assay type: ADME; settings: cattle, in vitro
HEp-2 [1] = assay: Cytotoxicity against H.Ep cells in the presence of 0.1 ug/mL pentostatin.; assay type: functional, cell-based; settings: Homo sapiens
Procedure, shortened: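 H.Ep.-2 cell culture cytotoxicity screen with pentostatin at 0.1 µg/mL in the medium. Value is the drug concentration that inhibits cell growth to 50% of controls.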

HEp-2 [2] = assay: Cytotoxicity against H.Ep cells; assay type: functional, cell-based; settings: Homo sapiens
Procedure, shortened: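 H.Ep.-2 human cell culture cytotoxicity screen. Value is the drug concentration that inhibits cell growth to 50% of untreated controls.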

P388 [3] = assay: Percent increase in life span of P388 leukemia cells (10e6) infected(ip) mice at dose of 6(50) mg/kg, ip: qd 1-9 schedule.; assay type: functional, Mus musculus
P388 [4] = assay: Percent increase in life span of P388 leukemia cells (10e6) infected(ip) mice at dose of 400 (400) mg/kg, ip: day 1 only; assay type: functional, Mus musculus
P388 [5] = assay: Percent increase in life span of P388 leukemia cells (10e6) infected(ip) mice at dose of 50 (200) mg/kg, ip: qd 1-5 schedule.
P388 [6] = assay: Percent increase in life span of P388 leukemia cells (10e6) infected(ip) mice at dose of 50 (400) mg/kg, ip: qd 1-5 schedule.; assay type: functional, Mus musculus

Vmax (Bos taurus)	Structure (SMILES)	IC50 (HEp-2 [2])	also measured
2 µM/min/mg	COc1ncnc2c1ncn2[C@@H]1O[C@H](CO)[C@@H](O)[C@@H]1O		
1500 µM/min/mg	Nc1ncnc2c1nnn2[C@@H]1O[C@H](CO)[C@@H](O)[C@H]1O	0.7 µM	IC50 (HEp-2 [1]): < 0.02 µM
75 µM/min/mg	Nc1ncnc2c1nnn2[C@@H]1O[C@H](CO)[C@@H](O)[C@@H]1O		
119 µM/min/mg	Nc1nc(N)c2ncn([C@@H]3O[C@H](CO)[C@@H](O)[C@H]3O)c2n1		
	Nc1nc(F)nc2c1nnn2[C@H]1C[C@H](O)[C@@H](CO)O1	70 µM	
2000 µM/min/mg	Nc1ncnc2c1nnn2[C@H]1C[C@H](O)[C@@H](CO)O1	10 µM	IC50 (HEp-2 [1]): > 25 µM
27 µM/min/mg	COc1ncnc2c1nnn2[C@@H]1O[C@H](CO)[C@@H](O)[C@H]1O		
	Nc1nc(O)c2nnn(C3O[C@H](CO)[C@@H](O)[C@H]3O)c2n1 (some centres undefined)	2 µM	
	CSc1nc(N)c2nnn(C3O[C@H](CO)[C@@H](O)[C@H]3O)c2n1 (some centres undefined)	> 130 µM	
	CSc1nc(N)c2nn(C3O[C@H](CO)[C@@H](O)[C@H]3O)nc2n1 (some centres undefined)	25 µM	
	Nc1nc(N)c2nn(C3O[C@H](CO)[C@@H](O)[C@H]3O)nc2n1 (some centres undefined)	> 75 µM	ILS (P388 [4]): 0%
	CS(=O)(=O)c1nc(N)c2nn(C3O[C@H](CO)[C@@H](O)[C@H]3O)nc2n1 (some centres undefined)	22 µM	
	CCOc1nc(N)c2nnn(C3O[C@H](CO)[C@@H](O)[C@H]3O)c2n1 (some centres undefined)	> 75 µM	
	Nc1nc(F)nc2nn(C3O[C@H](CO)[C@@H](O)[C@H]3O)nc12 (some centres undefined)	> 75 µM	
	CS(=O)(=O)c1nc(N)c2nnn(C3O[C@H](CO)[C@@H](O)[C@H]3O)c2n1 (some centres undefined)	14 µM	ILS (P388 [6]): 38%
	Nc1nc(O)nc2nn(C3O[C@H](CO)[C@@H](O)[C@H]3O)nc12 (some centres undefined)	> 75 µM	
	Nc1nc(O)c2[nH]nnc2n1 [8-AZAGUANINE]	2 µM	
435 µM/min/mg	Nc1ncnc2c1ncn2[C@@H]1O[C@H](CO)[C@@H](O)[C@H]1O [ADENOSINE]		
94 µM/min/mg	Nc1ncnc2c1ncn2[C@@H]1O[C@H](CO)[C@@H](O)[C@@H]1O [VIDARABINE]		

Structure (SMILES)	Vmax (Bos taurus)	IC50 (HEp-2 [2])	also measured
Nc1nc(N)c2nnn([C@@H]3O[C@H](CO)[C@@H](O)[C@H]3O)c2n1	23 µM/min/mg	0.7 µM	IC50 (HEp-2 [1]): > 20 µM; ILS (P388 [3]): 25%
Nc1nc(F)nc2c1ncn2[C@@H]1O[C@H](CO)[C@@H](O)[C@H]1O	0.78 µM/min/mg		
Nc1nc(F)nc2c1nnn2C1O[C@H](CO)[C@@H](O)[C@H]1O (some centres undefined)	5 µM/min/mg	2 µM	IC50 (HEp-2 [1]): 2 µM; ILS (P388 [5]): 21%
